Test results from ChEMBL document CHEMBL4396949, “Anti-cancer potential of novel glycosylated 1,4-substituted triazolylchalcone derivatives” (Bioorg Med Chem Lett, 2019).
Active and inactive are the calls of the source. The rule behind the calls is not given here.

Experiments:
[1] = system: MDA-MB-468; test: Induction of apoptosis in human MDA-MB-468 cells assessed as increase in cleaved caspase-3 protein expression at 40 to 60 uM by Western blot analysis; assay type: functional, cell-based
[2] = system: MCF7; test: Induction of cell cycle arrest in human MCF7 cells assessed as increase in accumulation at sub G1 phase at 60 uM by PI staining based FACS analysis relative to control; assay type: functional
Summary of the method: (§1)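 Cells exposed to 20, 40 and 60 µM; cell cycle distribution by FACS, with sub-G1 population quantified as a measure of apoptosis.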

[3] = system: MCF7; test: Induction of ROS production in human MCF7 cells assessed as increase in green intensity incubated for 12 hrs by DCFDA staining based microscopic analysis; assay type: functional, cell-based
Summary of the method: (§2)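 Cells exposed to 0, 20, 40 and 60 µM for 12 h, then loaded with DCFDA (100 µM) for 30 min; green fluorescence assessed by microscopy with image quantitation, plus spectrophotometric fluorescence intensity; H2O2 positive control.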

[4] = system: MCF7; test: Induction of mitochondrial ROS production in human MCF7 cells at 40 to 60 uM incubated for 24 hrs by MitoSox red dye based fluorescence microscopic method; assay type: functional, cell-based
Summary of the method: (§3)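 MitoSOX Red, a live-cell mitochondria-targeted superoxide probe, after exposure to 40 and 60 µM; read by fluorescence microscopy and spectrophotometric fluorescence intensity; H2O2 positive control.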

[5] = system: MDA-MB-468; test: Induction of ROS production in human MDA-MB-468 cells assessed as increase in green intensity incubated for 12 hrs by DCFDA staining based microscopic analysis; assay type: functional, cell-based; summary of the method: as §2
[6] = system: MCF7; test: Induction of apoptosis in human MCF7 cells assessed as increase in apoptotic cells at 60 uM incubated for 24 hrs by annexin V-FITC and PI staining based flow cytometric analysis relative to control; assay type: functional
Summary of the method: (§4)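 Cells treated at 0, 20, 40 and 60 µM for 24 h, stained with Annexin V-FITC/PI and analysed by flow cytometry; apoptotic cell percentage quantified from dot plots.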

[7] = system: MDA-MB-468; test: Induction of mitochondrial ROS production in human MDA-MB-468 cells at 40 to 60 uM incubated for 24 hrs by MitoSox red dye based fluorescence microscopic method; assay type: functional, cell-based; summary of the method: as §3
[8] = system: MDA-MB-468; test: Induction of apoptosis in human MDA-MB-468 cells assessed as decrease in bcl2 protein expression at 40 to 60 uM by Western blot analysis; assay type: functional, cell-based
[9] = system: MDA-MB-468; test: Induction of DNA fragmentation in human MDA-MB-468 cells assessed as apoptotic cells at 60 uM incubated for 12 hrs by DAPI staining based fluorescence microscopic method relative to control; assay type: functional
Summary of the method: (§5)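 Nuclear morphology by DAPI staining and fluorescence microscopy; apoptotic (fragmented, polynuclear) nuclei counted and expressed as percent apoptotic cells versus untreated control; H2O2 positive control.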

[10] = system: MCF7; test: Induction of apoptosis in human MCF7 cells assessed as increase in apoptotic cells incubated for 24 hrs by annexin V-FITC and PI staining based flow cytometric analysis; assay type: functional, cell-based; summary of the method: as §4
[11] = system: MCF7; test: Antiproliferative activity against human MCF7 cells incubated for 24 hrs by MTT assay; assay type: functional; conditions: MCF7, 24 h, read-out: LD50 (the source's name)
Summary of the method: (§6)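 Cells exposed to compounds at […]; viability read by MTT assay. LD50 derived from concentration-response. MDA-MB-468: triple-negative (ER-, PR-, HER2-) breast cancer. MCF-7: ER+, PR+, HER2- breast cancer. WI-38: non-cancerous lung fibroblasts. Selectivity index taken as WI-38 LD50 divided by cancer-cell LD50.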

[12] = system: MDA-MB-468; test: Induction of apoptosis in human MDA-MB-468 cells assessed as increase in apoptotic cells at 60 uM incubated for 24 hrs by annexin V-FITC and PI staining based flow cytometric analysis relative to control; assay type: functional; summary of the method: as §4
[13] = system: MDA-MB-468; test: Induction of apoptosis in human MDA-MB-468 cells assessed as increase in bax protein expression at 40 to 60 uM by Western blot analysis; assay type: functional, cell-based
[14] = Antiproliferative activity against human WI38 cells incubated for 24 hrs by MTT assay; assay type: cell-based, WI-38; conditions: read-out: LD50; summary of the method: as §6
[15] = system: MDA-MB-468; test: Disruption of mitochondrial membrane potential in human MDA-MB-468 cells assessed as shift of fluorescence from red to green by JC1 staining based fluorescent microscopic method; assay type: functional, cell-based
Summary of the method: (§7)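 JC-1 staining with fluorescence imaging; mitochondrial permeability transition read as a red-to-green shift (fall in red/green ratio), quantified from images; H2O2 as positive control.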

[16] = system: MDA-MB-468; test: Antiproliferative activity against human MDA-MB-468 cells incubated for 24 hrs by MTT assay; assay type: functional; conditions: MDA-MB-468, 24 h, read-out: LD50 (the source's name); summary of the method: as §6
[17] = system: MCF7; test: Induction of DNA fragmentation in human MCF7 cells assessed as apoptotic cells at 40 to 60 uM incubated for 12 hrs by DAPI staining based fluorescence microscopic method; assay type: functional, cell-based; summary of the method: as §5
[18] = system: MCF7; test: Induction of DNA fragmentation in human MCF7 cells assessed as apoptotic cells at 60 uM incubated for 12 hrs by DAPI staining based fluorescence microscopic method relative to control; assay type: functional; summary of the method: as §5
[19] = system: WI-38; test: Induction of apoptosis in human WI38 cells at 20 to 60 uM incubated for 24 hrs by annexin V-FITC and PI staining based flow cytometric analysis; assay type: cell-based; conditions: wi-38, 24 h; summary of the method: as §4
[20] = system: MDA-MB-468; test: Induction of cell cycle arrest in human MDA-MB-468 cells assessed as increase in accumulation at sub G1 phase at 60 uM by PI staining based FACS analysis relative to control; assay type: functional; summary of the method: as §1
[21] = Selectivity index, ratio of LD50 for human WI38 cells to LD50 for human MCF7 cells; assay type: toxicity; conditions: WI38 cells and MCF7 cells, read-out: Selectivity Index
Summary of the method: (§8)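 MTT cytotoxicity after exposure to […] in MDA-MB-468, MCF-7 and WI-38 fibroblasts; LD50 determined per line; selectivity index calculated as WI-38 LD50 divided by cancer-cell LD50.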

[22] = system: MDA-MB-468; test: Induction of apoptosis in human MDA-MB-468 cells assessed as increase in apoptotic cells incubated for 24 hrs by annexin V-FITC and PI staining based flow cytometric analysis; assay type: functional, cell-based; summary of the method: as §4
[23] = system: MDA-MB-468; test: Induction of DNA fragmentation in human MDA-MB-468 cells assessed as apoptotic cells at 40 to 60 uM incubated for 12 hrs by DAPI staining based fluorescence microscopic method; assay type: functional, cell-based; summary of the method: as §5
[24] = system: MCF7; test: Induction of DNA fragmentation in human MCF7 cells assessed as formation of polynuclear fragmentation at 40 to 60 uM incubated for 12 hrs by DAPI staining based fluorescence microscopic method; assay type: functional, cell-based; summary of the method: as §5
[25] = system: MDA-MB-468; test: Induction of DNA fragmentation in human MDA-MB-468 cells assessed as formation of polynuclear fragmentation at 40 to 60 uM incubated for 12 hrs by DAPI staining based fluorescence microscopic method; assay type: functional, cell-based; summary of the method: as §5
[26] = Selectivity index, ratio of LD50 for human WI38 cells to LD50 for human MDA-MB-468 cells; assay type: toxicity; conditions: WI38 cells and MDA-MB-468 cells, read-out: Selectivity Index; summary of the method: as §8
[27] = system: MCF7; test: Disruption of mitochondrial membrane potential in human MCF7 cells assessed as shift of fluorescence from red to green by JC1 staining based fluorescent microscopic method; assay type: functional, cell-based; summary of the method: as §7

## CN(C)c1ccc(/C=C/C(=O)c2ccc(OCc3cn([C@@H]4O[C@H](CO)[C@@H](O)[C@H](O)[C@H]4O)nn3)cc2)cc1
[1]
  Activity: Active
[2]
  Activity: 67%
[3]
  Activity: Dose-dependent effect
[4]
  Activity: Active
[5]
  Activity: Dose-dependent effect
[6]
  Activity: 63%
[7]
  Activity: Active
[8]
  Activity: Active
[9]
  Activity: 72%
[10]
  Activity: Dose-dependent effect
[11]
  CC50: 31 µM
[12]
  Activity: 60%
[13]
  Activity: Active
[14]
  CC50 at 24 h: 59 µM
[15]
  Activity: Dose-dependent effect
[16]
  CC50: 28 µM
[17]
  Activity: Active
[18]
  Activity: 78%
[19]
  Activity: Non-Toxic
[20]
  Activity: 62%
[21]
  selectivity ratio: 1.9
[22]
  Activity: Dose-dependent effect
[23]
  Activity: Active
[24]
  Activity: Active
[25]
  Activity: Active
[26]
  selectivity ratio: 2.11
[27]
  Activity: Dose-dependent effect
